ChEMBL document CHEMBL4041514, “From pyrrolidinyl-benzodioxane to pyrrolidinyl-pyridodioxanes, or from unselective antagonism to selective partial agonism at α4β2 nicotinic acetylcholine receptor” (Eur J Med Chem, 2017)
pEC50, pIC50, pKi: −log10 of the molar value. The source made the active and inactive calls. The rule behind the calls is not given here.

Legend:
[1] = Displacement of [125I]alpha-bungarotoxin from rat hippocampus membrane alpha7* nAChR pretreated for 5 mins followed by [125I]alpha-bungarotoxin addition after overnight incubation by gamma counter
In short: (§1)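 Competition binding using [3H]epibatidine for rat cortex α4β2* and human α3β4 from transfected cells, and [125I]α-bungarotoxin for rat hippocampus α7*. Kd from three saturation experiments and Ki from three competition experiments. Fitted by nonlinear least squares (LIGAND) with an F test.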

[2] = Selectivity ratio of Ki for displacement of [3H]epibatidine from human alpha3beta4 nAChR expressed in HEK293 cells to Ki for displacement of [3H]epibatidine from rat cerebral cortex membrane alpha4beta2* nAChR; assay type: cell-based
In short: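 [3H]-epibatidine competition binding on native rat cerebral cortex membranes (α4β2*) and on membranes of HEK cells transiently transfected with human α3β4. Kd and Ki came from three saturation and three competition experiments each, fitted by nonlinear least squares (LIGAND) with F test. The ratio is α3β4 Ki divided by α4β2 Ki.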

Rattus norvegicus = species: Rattus norvegicus; assay: Selectivity ratio of Ki for displacement of [125I]alpha-bungarotoxin from rat hippocampus membrane alpha7* nAChR to Ki for displacement of [3H]epibatidine from rat cerebral cortex membrane alpha4beta2* nAChR
In short: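 Ki for rat hippocampal α7* ([125I]α-bungarotoxin competition) divided by Ki for rat cortical α4β2* ([3H]epibatidine competition). Each Ki comes from three competition experiments analysed by nonlinear least squares.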

[3] = Displacement of [3H]epibatidine from rat cerebral cortex membrane alpha4beta2* nAChR pretreated for 5 mins followed by [3H]epibatidine addition after overnight incubation by beta counter; in short: as §1
[4] = biological target: T1, Neuronal acetylcholine receptor; alpha3/beta4 (Homo sapiens, UniProt P30926+P32297); assay: Displacement of [3H]epibatidine from human alpha3beta4 nAChR expressed in HEK293 cells pretreated for 5 mins followed by [3H]epibatidine addition after overnight incubation by beta counter; assay type: cell-based; in short: as §1
T1 sequence (P30926 whole entry): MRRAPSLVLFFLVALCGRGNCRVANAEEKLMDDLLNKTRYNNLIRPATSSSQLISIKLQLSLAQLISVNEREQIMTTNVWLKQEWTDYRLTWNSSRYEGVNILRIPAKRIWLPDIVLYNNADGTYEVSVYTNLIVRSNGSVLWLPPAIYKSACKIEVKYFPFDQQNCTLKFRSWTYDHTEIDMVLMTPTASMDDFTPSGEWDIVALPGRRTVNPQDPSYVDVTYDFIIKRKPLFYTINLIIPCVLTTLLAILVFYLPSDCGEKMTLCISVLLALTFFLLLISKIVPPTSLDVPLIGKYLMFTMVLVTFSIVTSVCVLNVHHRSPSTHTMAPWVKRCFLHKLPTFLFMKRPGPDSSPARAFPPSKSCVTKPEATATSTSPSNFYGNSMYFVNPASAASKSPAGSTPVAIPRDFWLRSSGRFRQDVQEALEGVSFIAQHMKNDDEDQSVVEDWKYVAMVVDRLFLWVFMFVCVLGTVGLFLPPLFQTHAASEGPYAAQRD
T1 sequence (P32297 whole entry): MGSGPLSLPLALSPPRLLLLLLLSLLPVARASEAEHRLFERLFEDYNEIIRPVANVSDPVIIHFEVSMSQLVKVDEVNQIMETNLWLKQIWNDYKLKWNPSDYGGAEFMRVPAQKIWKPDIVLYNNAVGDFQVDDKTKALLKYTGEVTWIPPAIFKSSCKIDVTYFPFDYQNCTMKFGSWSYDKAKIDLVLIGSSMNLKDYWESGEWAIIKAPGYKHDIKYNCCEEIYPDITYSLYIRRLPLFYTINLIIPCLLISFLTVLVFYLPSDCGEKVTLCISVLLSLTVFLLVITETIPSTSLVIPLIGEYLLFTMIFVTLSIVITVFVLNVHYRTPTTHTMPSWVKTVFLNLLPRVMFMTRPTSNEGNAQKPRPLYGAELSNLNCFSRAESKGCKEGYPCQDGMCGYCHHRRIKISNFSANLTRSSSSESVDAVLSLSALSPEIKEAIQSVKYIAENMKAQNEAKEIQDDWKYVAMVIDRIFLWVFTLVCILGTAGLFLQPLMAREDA

[5] = biological target: T2, Neuronal acetylcholine receptor; alpha4/beta2 (Homo sapiens, UniProt P17787+P43681); assay: Antagonist activity at human alpha4beta2 nAChR expressed in GH4CL cells by whole-cell patch clamp method; assay type: cell-based
T2 sequence (P17787 whole entry): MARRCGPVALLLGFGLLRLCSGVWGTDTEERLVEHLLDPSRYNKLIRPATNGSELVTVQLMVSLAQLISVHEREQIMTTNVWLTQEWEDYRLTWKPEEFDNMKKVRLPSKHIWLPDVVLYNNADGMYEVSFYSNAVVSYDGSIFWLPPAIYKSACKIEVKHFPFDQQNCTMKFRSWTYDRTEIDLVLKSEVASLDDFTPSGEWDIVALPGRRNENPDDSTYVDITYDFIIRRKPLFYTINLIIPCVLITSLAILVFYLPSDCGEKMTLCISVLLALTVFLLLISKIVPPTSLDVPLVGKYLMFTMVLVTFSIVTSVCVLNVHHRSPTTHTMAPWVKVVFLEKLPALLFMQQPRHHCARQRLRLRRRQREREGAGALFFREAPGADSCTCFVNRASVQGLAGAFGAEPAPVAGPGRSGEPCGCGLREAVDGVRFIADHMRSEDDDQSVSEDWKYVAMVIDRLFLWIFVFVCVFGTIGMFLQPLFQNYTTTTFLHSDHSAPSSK
T2 sequence (P43681 whole entry): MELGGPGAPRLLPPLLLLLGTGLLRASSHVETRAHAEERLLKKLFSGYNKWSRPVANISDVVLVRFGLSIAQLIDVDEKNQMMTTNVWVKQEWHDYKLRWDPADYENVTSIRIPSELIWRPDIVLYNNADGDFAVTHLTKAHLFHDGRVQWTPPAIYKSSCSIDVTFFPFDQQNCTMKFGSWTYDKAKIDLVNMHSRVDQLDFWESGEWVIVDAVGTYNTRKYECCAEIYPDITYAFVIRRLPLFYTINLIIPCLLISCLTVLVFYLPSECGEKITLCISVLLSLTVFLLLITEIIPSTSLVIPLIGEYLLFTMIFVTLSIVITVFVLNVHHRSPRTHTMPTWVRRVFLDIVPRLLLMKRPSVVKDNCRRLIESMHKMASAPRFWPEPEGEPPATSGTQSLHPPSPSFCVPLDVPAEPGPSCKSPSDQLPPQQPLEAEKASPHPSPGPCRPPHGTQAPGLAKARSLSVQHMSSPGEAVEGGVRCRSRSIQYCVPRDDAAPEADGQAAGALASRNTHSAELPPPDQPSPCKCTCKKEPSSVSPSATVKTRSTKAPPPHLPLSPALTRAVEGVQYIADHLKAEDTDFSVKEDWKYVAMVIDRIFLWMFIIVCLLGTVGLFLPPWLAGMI

[6] = biological target: T1, Neuronal acetylcholine receptor; alpha3/beta4; assay: Antagonist activity at human alpha3beta4 nAChR expressed in GH4CL cells by whole-cell patch clamp method; assay type: cell-based
[7] = biological target: T1, Neuronal acetylcholine receptor; alpha3/beta4; assay: Partial agonist activity at human alpha3beta4 nAChR expressed in GH4CL cells by whole-cell patch clamp method; assay type: cell-based
In short: (§2)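 Human receptor transiently transfected into GH4C1 pituitary cells. Agonist concentrations applied in sequence. Peak currents normalized to the 1 mM ACh response on the same cell. Fitted to a Hill equation, I = Imax([C]^nH/(EC50^nH+[C]^nH)), to give EC50, Imax and Hill coefficient.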

[8] = biological target: T2, Neuronal acetylcholine receptor; alpha4/beta2; assay: Partial agonist activity at human alpha4beta2 nAChR expressed in GH4CL cells by whole-cell patch clamp method; assay type: cell-based; in short: as §2
[9] = biological target: T2, Neuronal acetylcholine receptor; alpha4/beta2; assay: Partial agonist activity at human alpha4beta2 nAChR expressed in GH4CL cells by whole-cell patch clamp method relative to acetylcholine; assay type: cell-based; in short: as §2
[10] = biological target: Neuronal acetylcholine receptor; alpha4/beta2 (Rattus norvegicus, UniProt P09483+P12390); assay: Displacement of [3H](-)cytisine from rat whole brain alpha4beta2 nAChR
Sequence of Neuronal acetylcholine receptor; alpha4/beta2 (Rattus norvegicus, UniProt P09483+P12390) (P09483 whole entry): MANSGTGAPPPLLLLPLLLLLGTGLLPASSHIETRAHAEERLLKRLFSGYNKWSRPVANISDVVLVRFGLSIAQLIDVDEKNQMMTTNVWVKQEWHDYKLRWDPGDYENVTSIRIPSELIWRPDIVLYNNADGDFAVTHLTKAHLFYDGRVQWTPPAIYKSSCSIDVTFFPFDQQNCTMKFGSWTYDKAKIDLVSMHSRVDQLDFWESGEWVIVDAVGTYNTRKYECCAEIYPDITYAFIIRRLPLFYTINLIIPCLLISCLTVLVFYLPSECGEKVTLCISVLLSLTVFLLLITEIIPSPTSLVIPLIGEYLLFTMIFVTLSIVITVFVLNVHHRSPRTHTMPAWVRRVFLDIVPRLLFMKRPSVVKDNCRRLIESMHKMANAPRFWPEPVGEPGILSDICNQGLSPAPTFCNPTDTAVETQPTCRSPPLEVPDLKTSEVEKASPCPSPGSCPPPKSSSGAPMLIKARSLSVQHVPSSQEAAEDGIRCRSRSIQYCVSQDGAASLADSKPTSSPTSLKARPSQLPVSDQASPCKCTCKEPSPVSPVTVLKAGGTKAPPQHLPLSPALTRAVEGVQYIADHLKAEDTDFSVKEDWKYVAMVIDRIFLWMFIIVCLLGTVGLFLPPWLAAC
Sequence of Neuronal acetylcholine receptor; alpha4/beta2 (Rattus norvegicus, UniProt P09483+P12390) (P12390 whole entry): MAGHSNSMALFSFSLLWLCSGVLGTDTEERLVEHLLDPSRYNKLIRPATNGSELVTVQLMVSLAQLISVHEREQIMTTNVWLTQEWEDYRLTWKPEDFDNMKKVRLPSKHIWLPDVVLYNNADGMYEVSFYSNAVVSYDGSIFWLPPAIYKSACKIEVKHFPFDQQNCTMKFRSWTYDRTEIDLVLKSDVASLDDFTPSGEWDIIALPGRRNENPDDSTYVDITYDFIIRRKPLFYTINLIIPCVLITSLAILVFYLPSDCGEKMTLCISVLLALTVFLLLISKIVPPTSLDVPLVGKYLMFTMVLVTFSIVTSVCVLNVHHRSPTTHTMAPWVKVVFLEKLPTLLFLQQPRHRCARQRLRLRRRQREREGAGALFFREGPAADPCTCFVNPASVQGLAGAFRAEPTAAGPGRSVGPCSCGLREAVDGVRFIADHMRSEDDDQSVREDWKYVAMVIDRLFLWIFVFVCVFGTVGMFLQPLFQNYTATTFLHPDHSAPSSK

Row | Structure (SMILES) | pKi [1] | Ratio Ki [2] | Ratio Ki (Rattus norvegicus) | pKi [3] | pKi [4] | also measured
1 | C[C@@H](Oc1cccc(O)c1)[C@@H]1CCCN1C | 7.24 | 23 | 5 | 7.96 | – | –
2 | CN1CCC[C@H]1[C@H]1COc2ncccc2O1 | < 5.00 | – | – | 4.52 | 4.66 | –
3 | CN1CCC[C@H]1[C@H]1COc2cccnc2O1 | 4.92 | – | – | 4.52 | – | –
4 | CN1CCC[C@H]1[C@H]1COc2ccc(O)cc2O1 | 6.37 | 26 | 36 | 7.92 | 6.51 | –
5 | CN1CCC[C@H]1[C@H]1COc2ccncc2O1 | – | – | – | 5.44 | 5.05 | –
6 | CN1CCC[C@H]1[C@@H]1COc2cccnc2O1 | 4.62 | – | – | 4.37 | – | –
7 | COc1ccc(O)cc1OC[C@@H]1CCCN1C | 5.94 | 14 | 60 | 7.72 | – | –
8 | CN1CCC[C@H]1[C@@H]1COc2ccccc2O1 | 4.68 | 5 | 81 | 6.59 | 5.92 | pIC50 [5]: 5.27; pIC50 [6]: 5.55 to 5.56; Activity [7]: inactive; Activity [8]: inactive
9 | CN1CCC[C@H]1[C@H]1COc2ccccc2O1 | 4.84 | – | – | 6.33 | 5.09 | –
10 | CN1CCC[C@H]1[C@@H]1COc2ccncc2O1 | – | – | – | 5.79 | 5.24 | –
11 | CN1CCC[C@H]1[C@@H]1COc2ncccc2O1 | 4.05 | 39 | 215 | 6.39 | 4.79 | %max [9]: 24.2%; pEC50 [8]: 5.00
12 | CN1CCC[C@H]1c1cc2ccccc2o1 | – | – | – | – | – | pKi [10]: 6.80
